Experimental data taken from ChEMBL document CHEMBL1133515, “Hydrolytic stability versus ring size in lactams: implications for the development of lactam antibiotics and other serine protease inhibitors” (J Med Chem, 2000).

Assays:
Type in all cases: ADME
[1] = Compound was evaluated for rate of hydrolysis expressed in hours at a pH of 12.; conditions: pH 12
Method in brief: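 Deuterated phosphate buffer at pH 12 was made from 1 M K2DPO4 in D2O, with pH adjusted using 10 M KOD. Lactams were dissolved in it at 0.10 and 0.50 M. Hydrolysis was followed over time, and a rate constant per hour was derived.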

[2] = Compound was evaluated for rate of hydrolysis expressed in hours at a pH of 7.5; conditions: pH 7.5
Method in brief: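 Pseudo-first-order hydrolysis was run in 0.33 M phosphate buffer at pH 7.5 in D2O, made by mixing Na2DPO4 and KD2PO4 solutions. The pH was checked potentiometrically. The rate constant was expressed per hour.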

[3] = Compound was evaluated for the second order hydrolysis rate constant
Method in brief: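 Amides were reacted with NaOD in D2O under second-order conditions. Concentrations of amide and hydroxide were tracked over reaction time. k2 was taken from the gradient of a plot of the log of the lactam/hydroxide concentration ratio against time, using the second-order rate law with the starting amide and NaOD concentrations.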

**Q.** With `CC1(C)S[C@@H]2[C@H](NC(=O)Cc3ccccc3)C(=O)N2[C@H]1C(=O)[O-].[K+]` [PENICILLIN G POTASSIUM] as the compound, how does the k [1] read?
**A.** Its k is 2.3 h⁻¹.

**Q.** What about the k [2] of the same compound?
**A.** Its k is 0.00337 h⁻¹.

**Q.** With `O=C1CCCCCCN1` as the compound, how does the k2 [3] read?
**A.** Its k2 is 1.36e-07 M⁻¹ s⁻¹.

**Q.** For `O=C1CCCN1` [2-PYRROLIDONE], which k2 [3] is on record?
**A.** The k2 was 5.59 M⁻¹ s⁻¹.

**Q.** Which k2 [3] does the source give for `CNC(C)=O` here?
**A.** The k2 was 3.32e-06 M⁻¹ s⁻¹.

**Q.** With `O=C1CCCCCN1` [CAPROLACTAM] as the compound, how does the k2 [3] read?
**A.** Its k2 is 3.21e-06 M⁻¹ s⁻¹.

**Q.** Which results are given for `O=C1CCCCN1`?
**A.** k2 [3]: 0.000121 M⁻¹ s⁻¹; k [1]: 0.000648 h⁻¹

**Q.** Which k2 [3] does the source give for `O=C1CCN1` here?
**A.** Its k2 is 0.000237 M⁻¹ s⁻¹.

**Q.** What about the k [1] of the same compound?
**A.** The k was 0.00103 h⁻¹.

**Q.** With `O=C1CCCCCCCN1` as the compound, how does the k2 [3] read?
**A.** The k2 was 2.72e-07 M⁻¹ s⁻¹.
